Source: ChEMBL document CHEMBL4433210, “Synthesis and Evaluation of Bifunctional Aminothiazoles as Antiretrovirals Targeting the HIV-1 Nucleocapsid Protein” (ACS Med Chem Lett, 2019)
The source made the active and inactive calls.

Assays:
[1] = test system: Human immunodeficiency virus 1; test: Antiviral activity against wild-type HIV1 NL4-3 infected infected in human MT2 cells assessed as reduction in HIV1 integrated DNA at 1 uM and measured after 30 hrs post infection by Alu-LTR PCR protocol based method; assay type: functional, organism-based
Method in brief: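 MT-2 cells were infected with NL4-3 at MOI 0.1 and incubated with test or reference agents at 20, 5 or 1 μM. Real-time PCR measured integrated HIV-1 DNA and intracellular and extracellular genomic HIV-1 RNA at 30 h post-infection. Levels are expressed as a percentage of the no-drug control culture.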

[2] = Selectivity index, ratio of TD50 for cytotoxicity aginst human PBMC cells to IC50 for antiviral activity against wild type HIV1 NL4-3 infected in human TZM-bl cells assessed as reduction in viral replication after 48 hrs by bright Glo-luciferase reporter gene assay based BiCycle assay; assay type: toxicity, cell-based; settings: read-out: Selectivity Index
Method in brief: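 SI calculated as TD50 from the PBMC MTS assay divided by IC50 from the BiCycle antiviral assay (MT-2 infection followed by TZM-bl read-out).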

[3] = test system: Human immunodeficiency virus 1; test: Antiviral activity against wild type HIV1 NL4-3 infected in human TZM-bl cells assessed as reduction in viral replication after 48 hrs by bright Glo-luciferase reporter gene assay based BiCycle assay; assay type: functional, organism-based; settings: Human immunodeficiency virus 1, NL4-3, TZM-bl
Method in brief: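 BiCycle format: MT-2 cells infected with wild-type NL4-3 in the presence of compound dilutions. Virus produced in this first round was then quantified by infecting TZM-bl cells. IC50 was derived from the dose-response data.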

[4] = Inhibition of synthesized Nucleocapsid protein (11 to 55 residues) assessed as reduction in NC-induced cTAR DNA destabilization pre-treated with cTAR and Nucleocapsid (11-55) for 15 mins followed by compound addition at 10 uM by spectroflurometry relative to control
Method in brief: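 NC chaperone inhibition assay: fluorescence monitoring of NC-induced destabilization of cTAR DNA labelled with Alexa488 at the 5′ end and Dabcyl quencher at the 3′ end. Compound is tested at 10 μM.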

[5] = Cytotoxicity against human PBMC cells assessed as reduction in cell viability after 7 days by MTS assay; assay type: cell-based; settings: read-out: TD50
Method in brief: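 Cytotoxicity in peripheral blood mononuclear cells by MTS assay, giving TD50. Only compounds that met the BiCycle IC50 ≤ 5 μM criterion and were positive in the NC inhibition assay were tested.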

[6] = test system: Human immunodeficiency virus 1; test: Antiviral activity against wild-type HIV1 NL4-3 infected in human TZM-bl cells treated with compound assessed as reduction in viral replication after 48 hrs by bright Glo-luciferase reporter gene assay based monocycle assay; settings: Human immunodeficiency virus 1, NL4-3
[7] = test system: Human immunodeficiency virus 1; test: Antiviral activity against HIV1 7400 harboring nucleoside reverse transcriptase M41L/D67N/M184V/L210W/T215Y mutant infected in human TZM-bl cells infected with supernatants from virus-infected human MT2 cells treated with compound for 72 hrs assessed as reduction in viral replication after 48 hrs by bright Glo-luciferase reporter gene assay; assay type: functional, organism-based; settings: Human immunodeficiency virus 1, 7400
Method in brief: (§1)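 BiCycle assay: MT-2 cells infected with a drug-resistant HIV-1 strain in the presence of compound dilutions. Virus produced in this first round is then measured by infecting TZM-bl cells. The readout is IC50.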

[8] = test system: Human immunodeficiency virus 1; test: Selectivity ratio of IC50 for HIV1 12231 harboring non-nucleoside reverse transcriptase 103N/179F/181C mutant infected in human MT2 cells to IC50 for HIV1 NL4-3 infected in human MT2 cells; assay type: functional
Method in brief: (§2)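 Fold change is the IC50 against the resistant strain divided by the IC50 against the wild-type NL4–3 reference. Both IC50 values come from the BiCycle assay (MT-2 infection, then TZM-bl readout of progeny virus).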

[9] = test system: Human immunodeficiency virus 1; test: Selectivity ratio of IC50 for HIV1 12465 harboring protease M46I/I54V/Q58E/T74P/V82L/L90M mutant infected in human MT2 cells to IC50 for HIV1 NL4-3 infected in human MT2 cells; assay type: functional; method in brief: as §2
[10] = test system: Human immunodeficiency virus 1; test: Antiviral activity against HIV1 7401 harboring nucleoside reverse transcriptase M41L/E44D/D67N/T69D/M184V/L210W/T215Y mutant infected in human TZM-bl cells infected with supernatants from virus-infected human MT2 cells treated with compound for 72 hrs assessed as reduction in viral replication after 48 hrs by bright Glo-luciferase reporter gene assay; assay type: functional, organism-based; settings: Human immunodeficiency virus 1, 7401; method in brief: as §1
[11] = test system: Human immunodeficiency virus 1; test: Antiviral activity against HIV1 11845 harboring integrase 140S/148H double mutant infected in human TZM-bl cells infected with supernatants from virus-infected human MT2 cells treated with compound for 72 hrs assessed as reduction in viral replication after 48 hrs by bright Glo-luciferase reporter gene assay; assay type: functional, organism-based; settings: Human immunodeficiency virus 1, 11845; method in brief: as §1
[12] = test system: Human immunodeficiency virus 1; test: Selectivity ratio of IC50 for HIV1 7400 harboring nucleoside reverse transcriptase M41L/D67N/M184V/L210W/T215Y mutant infected in human MT2 cells to IC50 for HIV1 NL4-3 infected in human MT2 cells; assay type: functional; method in brief: as §2
[13] = test system: Human immunodeficiency virus 1; test: Selectivity ratio of IC50 for HIV1 11845 harboring integrase 140S/148H double mutant mutant infected in human MT2 cells to IC50 for HIV1 NL4-3 infected in human MT2 cells; assay type: functional; method in brief: as §2
[14] = test system: Human immunodeficiency virus 1; test: Antiviral activity against HIV1 12231 harboring non-nucleoside reverse transcriptase 103N/179F/181C mutant infected in human TZM-bl cells infected with supernatants from virus-infected human MT2 cells treated with compound for 72 hrs assessed as reduction in viral replication after 48 hrs by bright Glo-luciferase reporter gene assay; assay type: functional, organism-based; settings: Human immunodeficiency virus 1, 12231; method in brief: as §1
[15] = test system: Human immunodeficiency virus 1; test: Selectivity ratio of IC50 for HIV1 11808 harboring protease L10F/K20T/V32I/L33F/I54V/G73S/I84V/L89V/L90M mutant infected in human MT2 cells to IC50 for HIV1 NL4-3 infected in human MT2 cells; assay type: functional; method in brief: as §2
[16] = test system: Human immunodeficiency virus 1; test: Antiviral activity against HIV1 12229 harboring non-nucleoside reverse transcriptase L100I/K103N/H221Y mutant infected in human TZM-bl cells infected with supernatants from virus-infected human MT2 cells treated with compound for 72 hrs assessed as reduction in viral replication after 48 hrs by bright Glo-luciferase reporter gene assay; assay type: functional, organism-based; settings: Human immunodeficiency virus 1, 12229; method in brief: as §1
[17] = test system: Human immunodeficiency virus 1; test: Selectivity ratio of IC50 for HIV1 7401 harboring nucleoside reverse transcriptase M41L/E44D/D67N/T69D/M184V/L210W/T215Y mutant infected in human MT2 cells to IC50 for HIV1 NL4-3 infected in human MT2 cells; assay type: functional; method in brief: as §2
[18] = test system: Human immunodeficiency virus 1; test: Antiviral activity against HIV1 12465 harboring protease M46I/I54V/Q58E/T74P/V82L/L90M mutant infected in human TZM-bl cells infected with supernatants from virus-infected human MT2 cells treated with compound for 72 hrs assessed as reduction in viral replication after 48 hrs by bright Glo-luciferase reporter gene assay; assay type: functional, organism-based; settings: Human immunodeficiency virus 1, 12465; method in brief: as §1
[19] = test system: Human immunodeficiency virus 1; test: Selectivity ratio of IC50 for HIV1 12229 harboring non-nucleoside reverse transcriptase L100I/K103N/H221Y mutant infected in human MT2 cells to IC50 for HIV1 NL4-3 infected in human MT2 cells; assay type: functional; method in brief: as §2
[20] = test system: Human immunodeficiency virus 1; test: Antiviral activity against HIV1 11808 harboring protease L10F/K20T/V32I/L33F/I54V/G73S/I84V/L89V/L90M mutant infected in human TZM-bl cells infected with supernatants from virus-infected human MT2 cells treated with compound for 72 hrs assessed as reduction in viral replication after 48 hrs by bright Glo-luciferase reporter gene assay; assay type: functional, organism-based; settings: Human immunodeficiency virus 1, 11808; method in brief: as §1

## Cc1nnc(C(=O)NC(C)(C)c2nc(C(=O)NCc3ccc(F)cc3)c(O)c(=O)n2C)o1
[1]
  Activity: Active

## Nc1nc(-c2ccc(OCc3cccc(C(=O)NCCCCNC(=O)c4ccc(COc5ccccc5-c5csc(N)n5)cc4)c3)cc2)cs1
[2]
  selectivity ratio at 48 h: > 20
[3]
  IC50: 5 µM
[4]
  inhibition: 19%
[5]
  CC50 at 168 h: > 100 µM
[6]
  IC50: 16 µM

## Nc1nc(-c2ccc(OCc3cccc(C(=O)NCCNC(=O)c4ccc(COc5ccc(F)cc5-c5csc(N)n5)cc4)c3)cc2)cs1.O=C(O)C(F)(F)F.O=C(O)C(F)(F)F
[7]
  IC50: 1.1 µM
[8]
  Ratio IC50: 3.6
[9]
  Ratio IC50: 1.8
[2]
  selectivity ratio at 48 h: > 45
[3]
  IC50: 1.1 µM
[10]
  IC50: 0.6 µM
[11]
  IC50: 3 µM
[4]
  inhibition: 16%
[12]
  Ratio IC50: 1
[13]
  Ratio IC50: 2.7
[14]
  IC50: 4 µM
[5]
  CC50 at 168 h: > 50 µM
[15]
  Ratio IC50: 0.7
[16]
  IC50: 0.9 µM
[6]
  IC50: > 50 µM
[17]
  Ratio IC50: 0.5
[18]
  IC50: 2 µM
[19]
  Ratio IC50: 0.8
[20]
  IC50: 0.8 µM

## Nc1nc(CCc2nc(-c3ccc(COc4ccccc4-c4csc(N)n4)cc3)no2)cs1
[3]
  IC50: 6 µM
[4]
  inhibition: inactive
[6]
  IC50: 35 µM

## Nc1ccc(NCCNS(=O)(=O)c2ccc(COc3ccccc3-c3csc(N)n3)cc2)nc1
[3]
  IC50: > 100 µM
[6]
  IC50: > 100 µM

## Nc1nc(-c2ccc(C(=O)NCCNC(=O)c3ccc(COc4ccccc4-c4csc(N)n4)cc3)cc2)cs1
[3]
  IC50: 5 µM
[4]
  inhibition: inactive
[6]
  IC50: 30 µM

## Nc1nc(-c2ccc(OCc3cccc(C(=O)NCCNC(=O)c4ccc(COc5cccc6sc(N)nc56)cc4)c3)cc2)cs1
[3]
  IC50: 37 µM
[4]
  inhibition: 17%
[6]
  IC50: > 50 µM

## Nc1ccc(NCCNC(=O)c2ccc(COc3ccccc3-c3csc(N)n3)cc2)nc1.O=C(O)C(F)(F)F.O=C(O)C(F)(F)F.O=C(O)C(F)(F)F
[7]
  IC50: 1.5 µM
[8]
  Ratio IC50: 1.3
[9]
  Ratio IC50: 1.6
[2]
  selectivity ratio at 48 h: 12
[3]
  IC50: 3.8 µM
[10]
  IC50: 2.7 µM
[11]
  IC50: 2.3 µM
[4]
  inhibition: 15%
[12]
  Ratio IC50: 0.4
[13]
  Ratio IC50: 0.6
[14]
  IC50: 5 µM
[5]
  CC50 at 168 h: 45 µM
[15]
  Ratio IC50: 0.8
[16]
  IC50: 12 µM
[6]
  IC50: > 50 µM
[17]
  Ratio IC50: 0.7
[18]
  IC50: 6 µM
[19]
  Ratio IC50: 3.1
[20]
  IC50: 3 µM

## Nc1nc(-c2ccc(C(=O)NCCCNC(=O)c3ccc(COc4ccccc4-c4csc(N)n4)cc3)cc2)cs1
[3]
  IC50: 15 µM
[4]
  inhibition: 15%
[6]
  IC50: 12 µM

## Nc1nc(-c2ccccc2OCc2ccc(C(=O)NCCCNc3ccc([N+](=O)[O-])cn3)cc2)cs1
[3]
  IC50: 12 µM
[4]
  inhibition: 21%
[6]
  IC50: 28 µM

## Nc1nc(-c2ccc(OCc3cccc(C(=O)N4CCN(C(=O)c5ccc(COc6ccccc6-c6csc(N)n6)cc5)CC4)c3)cc2)cs1
[3]
  IC50: 28 µM
[4]
  inhibition: 15%
[6]
  IC50: > 50 µM

## Nc1nc(CCNC(=O)c2ccc(COc3ccccc3-c3csc(N)n3)cc2)cs1
[3]
  IC50: 36 µM
[4]
  inhibition: 16%
[6]
  IC50: > 50 µM

## Nc1nc(-c2ccc(OCc3cccc(C(=O)NCCNC(=O)c4ccc(COc5ccccc5-c5csc(N)n5)cc4)c3)cc2)cs1.O=C(O)C(F)(F)F.O=C(O)C(F)(F)F
[7]
  IC50: 0.8 µM
[8]
  Ratio IC50: 0.6
[9]
  Ratio IC50: 0.9
[2]
  selectivity ratio at 48 h: 23
[3]
  IC50: 1.3 µM
[10]
  IC50: 1.2 µM
[11]
  IC50: 1 µM
[4]
  inhibition: 24%
[12]
  Ratio IC50: 0.6
[13]
  Ratio IC50: 0.8
[14]
  IC50: 0.8 µM
[5]
  CC50 at 168 h: 30 µM
[15]
  Ratio IC50: 1.3
[16]
  IC50: 2.2 µM
[6]
  IC50: 5 µM
[17]
  Ratio IC50: 0.9
[18]
  IC50: 1.2 µM
[19]
  Ratio IC50: 1.7
[20]
  IC50: 2.1 µM

## Nc1nc(-c2ccc(OCc3cccc(C(=O)NCCCNC(=O)c4ccc(COc5ccccc5-c5csc(N)n5)cc4)c3)cc2)cs1
[3]
  IC50: 12 µM
[4]
  inhibition: 16%
[6]
  IC50: > 50 µM

## Nc1nc(-c2ccccc2OCc2ccc(C(=O)NCCN3CCOCC3)cc2)cs1
[3]
  IC50: > 100 µM
[6]
  IC50: > 100 µM

## Nc1nc(-c2ccc(OCc3cccc(C(=O)NCCNC(=O)c4ccc(COc5ccccc5-c5coc(N)n5)cc4)c3)cc2)co1
[3]
  IC50: 6.2 µM
[4]
  inhibition: 21%
[6]
  IC50: > 50 µM

## Nc1nc(CC(=O)NCCNC(=O)c2ccc(COc3ccccc3-c3csc(N)n3)cc2)cs1
[3]
  IC50: > 100 µM
[6]
  IC50: > 100 µM
